Laboratory results as given in ChEMBL document CHEMBL1152469, “Telithromycin resistance in Streptococcus pneumoniae is conferred by a deletion in the leader sequence of erm(B) that increases rRNA methylation” (2008).
Values after ≈ are worked out from the molar mass of the structure shown.

What was measured:
Type in all cases: functional
Streptococcus pneumoniae [1] = experiment: Antimicrobial activity against telithromycin-resistant Streptococcus pneumoniae isolate P1501016 by agar dilution method
Summary of the method: (§1)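 Agar dilution MICs per CLSI agar plate preparation, plates containing 5% horse blood, incubated in ambient air 20-24 h; MICs interpreted with CLSI broth microdilution breakpoints (telithromycin ≤1 µg/ml S, 2 I, ≥4 R). Reference strain S. pneumoniae ATCC49619. Induction testing run without and with erythromycin (0.25 µg/ml).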

Streptococcus pneumoniae [2] = experiment: Antimicrobial activity against wild-type Streptococcus pneumoniae PC13 by agar dilution method
Summary of the method: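 Agar dilution MICs on plates prepared per CLSI guidance and containing 5% horse blood. Plates incubated in ambient air for 20-24 h. Interpretation used CLSI broth microdilution breakpoints, with S. pneumoniae ATCC49619 as reference strain.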

Streptococcus pneumoniae [3] = experiment: Antimicrobial activity against Streptococcus pneumoniae PC13 transformant harboring 136-bp deletion in erm(B) gene by agar dilution method; summary of the method: as §1
Streptococcus pneumoniae [4] = experiment: Increase in erm(B) mRNA expression in Streptococcus pneumoniae PC13 transformant harboring 136-bp deletion in erm(B) gene at 0.008 ug/ml by qRT-PCR relative to baseline
Summary of the method: (§2)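 Cells grown in Tryptone Soya Broth at 37°C, 5% CO2 to OD600 0.2, in triplicate cultures per strain, without antibiotic or with telithromycin 0.008 µg/ml (erythromycin 0.25 µg/ml as a further condition). Cultures were then stabilised in RNAProtect Bacteria Reagent and pelleted. Total RNA was extracted and erm(B) mRNA quantified relative to untreated cultures.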

Streptococcus pneumoniae [5] = experiment: Increase in erm(B) mRNA expression in wild-type Streptococcus pneumoniae PC13 at 0.008 ug/ml by qRT-PCR relative to baseline; summary of the method: as §2
Streptococcus pneumoniae [6] = experiment: Increase in dimethylation at position A2058 of 23S rRNA of wild type Streptococcus pneumoniae PC13 at 0.008 ug/ml by phosphorimager scanning relative to baseline
Summary of the method: (§3)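 Cells grown in Tryptone Soya Broth at 37°C, 5% CO2 to OD600 0.2, either untreated, with telithromycin 0.008 µg/ml, or with erythromycin 0.25 µg/ml. Total RNA extracted. A primer complementary to 23S rRNA G2061-U2079 was extended by reverse transcriptase on 1.5 pmol rRNA with dTTP, dCTP and ddGTP. Triplicate reactions run on denaturing gels beside a sequencing ladder and quantified by phosphorimager.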

Streptococcus pneumoniae [7] = experiment: Increase in dimethylation at position A2058 of 23S rRNA of wild type Streptococcus pneumoniae PC13 at 0.25 ug/ml by phosphorimager scanning relative to baseline; summary of the method: as §3
Streptococcus pneumoniae [8] = experiment: Increase in dimethylation at position A2058 of 23S rRNA of Streptococcus pneumoniae PC13 transformant harboring 136-bp deletion in erm(B) gene at 0.008 ug/ml by phosphorimager scanning relative to baseline
Summary of the method: (§4)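 Cells grown in TSB at 37°C, 5% CO2 to OD600 0.2, untreated or with telithromycin (0.008 µg/ml) or erythromycin (0.25 µg/ml), three cultures per condition. Total RNA extracted. Primer extension across G2061-U2079 of 23S rRNA on 1.5 pmol rRNA with reverse transcriptase, ddGTP mix in test samples, done in triplicate. Products run on denaturing polyacrylamide gels, quantified by phosphorimager as % A2058 dimethylation.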

Streptococcus pneumoniae [9] = experiment: Increase in dimethylation at position A2058 of 23S rRNA of Streptococcus pneumoniae isolate P1501016 at 0.008 ug/ml by phosphorimager scanning relative to baseline; summary of the method: as §3
Streptococcus pneumoniae [10] = experiment: Increase in erm(B) mRNA expression in Streptococcus pneumoniae […] transformant harboring 136-bp deletion in erm(B) gene at 0.25 ug/ml by qRT-PCR relative to baseline
Summary of the method: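 Strains grown in TSB at 37°C, 5% CO2 to OD600 0.2, untreated or with erythromycin (0.25 µg/ml), three cultures per condition. Cells stabilised in RNAProtect before RNA extraction. erm(B) mRNA quantified relative to the untreated culture. Means compared by paired t test at the 95% level.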

Streptococcus pneumoniae [11] = experiment: Increase in erm(B) mRNA expression in wild type Streptococcus pneumoniae PC13 at 0.25 ug/ml by qRT-PCR relative to baseline
Summary of the method: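 Cultures grown in triplicate in Tryptone Soya Broth at 37°C, 5% CO2 to OD600 0.2, without antibiotic or with erythromycin 0.25 µg/ml. Cells stabilised in RNAProtect, then RNA extracted for relative quantification of erm(B) mRNA against untreated cells.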

Streptococcus pneumoniae [12] = experiment: Increase in dimethylation at position A2058 of 23S rRNA of Streptococcus pneumoniae PC13 transformant harboring 136-bp deletion in erm(B) gene at 0.25 ug/ml by phosphorimager scanning relative to baseline; summary of the method: as §4
Streptococcus pneumoniae [13] = experiment: Increase in dimethylation at position A2058 of 23S rRNA of Streptococcus pneumoniae isolate P1501016 at 0.25 ug/ml by phosphorimager scanning relative to baseline; summary of the method: as §3
Streptococcus pneumoniae [14] = experiment: Increase in lag phase of growth for wild type Streptococcus pneumoniae PC13 assessed as doubling time at 1 ug/ml
Summary of the method: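 Glycerol stocks diluted 1:100 into Tryptone Soya Broth with or without erythromycin 1 µg/ml and incubated at 37°C, 5% CO2. OD600 read every 30 min, and doubling time calculated over exponential growth.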

Streptococcus pneumoniae [15] = experiment: Increase in lag phase of growth for Streptococcus pneumoniae PC13 transformant harboring 136-bp deletion in erm(B) gene assessed as doubling time at 1 ug/ml
Summary of the method: (§5)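 Inoculated from glycerol stocks 1:100 into TSB with or without erythromycin (1 µg/ml), 37°C in 5% CO2. OD600 read every 30 min; doubling time calculated over exponential growth.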

Streptococcus pneumoniae [16] = experiment: Increase in lag phase of growth for telithromycin-resistant Streptococcus pneumoniae isolate P1501016 assessed as doubling time at 1 ug/ml; summary of the method: as §5

CN(C)[C@@H]1C(O)=C(C(N)=O)C(=O)[C@@]2(O)C(O)=C3C(=O)c4c(O)cccc4[C@@](C)(O)[C@H]3C[C@@H]12 [TETRACYCLINE]
MIC (Streptococcus pneumoniae [1]): 4 µg/mL (≈ 9 µM) | MIC (Streptococcus pneumoniae [2]): 16 µg/mL (≈ 36 µM) | MIC (Streptococcus pneumoniae [3]): 16 µg/mL (≈ 36 µM)

CC[C@H]1OC(=O)[C@H](C)C(=O)[C@H](C)[C@@H](O[C@@H]2O[C@H](C)C[C@H](N(C)C)[C@H]2O)[C@](C)(OC)C[C@@H](C)C(=O)[C@H](C)[C@H]2N(CCCCn3cnc(-c4cccnc4)c3)C(=O)O[C@]12C [TELITHROMYCIN]
MIC (Streptococcus pneumoniae [1]): 8 µg/mL (≈ 9.85 µM) | MIC (Streptococcus pneumoniae [2]): 0.06 µg/mL (≈ 0.0739 µM) | MIC (Streptococcus pneumoniae [3]): 16 µg/mL (≈ 19.7 µM) | fold change (FC) (Streptococcus pneumoniae [4]): 1.31 | fold change (FC) (Streptococcus pneumoniae [5]): 0.66 | Activity (Streptococcus pneumoniae [6]): 29% | Activity (Streptococcus pneumoniae [7]): 46% | Activity (Streptococcus pneumoniae [8]): 64% | Activity (Streptococcus pneumoniae [9]): 66%

CC[C@H]1OC(=O)[C@H](C)[C@@H](O[C@H]2C[C@@](C)(OC)[C@@H](O)[C@H](C)O2)[C@H](C)[C@@H](O[C@@H]2O[C@H](C)C[C@H](N(C)C)[C@H]2O)[C@](C)(O)C[C@@H](C)C(=O)[C@H](C)[C@@H](O)[C@]1(C)O [ERYTHROMYCIN]
MIC (Streptococcus pneumoniae [1]): > 256 µg/mL | MIC (Streptococcus pneumoniae [2]): > 256 µg/mL | fold change (FC) (Streptococcus pneumoniae [10]): 4.98 | fold change (FC) (Streptococcus pneumoniae [11]): 2.57 | Activity (Streptococcus pneumoniae [12]): 72% | Activity (Streptococcus pneumoniae [13]): 68% | Activity (Streptococcus pneumoniae [14]): 53 min | Activity (Streptococcus pneumoniae [15]): 52.5 min | Activity (Streptococcus pneumoniae [16]): 43.3 min

CCC[C@@H]1C[C@@H](C(=O)N[C@@H]([C@H]2O[C@H](SC)[C@H](O)[C@@H](O)[C@H]2O)[C@H](C)Cl)N(C)C1 [CLINDAMYCIN]
MIC (Streptococcus pneumoniae [1]): > 256 µg/mL | MIC (Streptococcus pneumoniae [2]): > 256 µg/mL

CC[C@H]1OC(=O)[C@H](C)[C@@H](O[C@H]2C[C@@](C)(OC)[C@@H](O)[C@H](C)O2)[C@H](C)[C@@H](O[C@@H]2O[C@H](C)C[C@H](N(C)C)[C@H]2O)[C@](C)(OC)C[C@@H](C)C(=O)[C@H](C)[C@@H](O)[C@]1(C)O [CLARITHROMYCIN]
MIC (Streptococcus pneumoniae [1]): > 256 µg/mL | MIC (Streptococcus pneumoniae [2]): > 256 µg/mL
